Reference: ChEMBL document CHEMBL3774372, “Design, physico-chemical properties and biological evaluation of some new N-[(phenoxy)alkyl]- and N-{2-[2-(phenoxy)ethoxy]ethyl}aminoalkanols as anticonvulsant agents” (Bioorg Med Chem, 2016)
The source made the active and inactive calls.

Legend:
[1] = […] from rat cerebral cortex Sodium channel site 2; assay type: tissue-based
[2] = […] from rat cerebral cortex GABA-gated chloride channel; assay type: tissue-based
Mus musculus [3] = experiment: Anticonvulsant activity in mouse assessed as protection against 6 Hz psychomotor seizure at 100 mg/kg, ip after 1 hr; assay type: functional, organism-based
Method in brief: (§1)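 Suspension in 0.5% methylcellulose given ip to mice; corneal stimulation with 0.2 ms monopolar rectangular pulses at 6 Hz for 3 s from a constant current device, mice restrained then released to observation cage. Protected if normal exploratory behaviour resumed within 10 s of stimulation. Scored as protected/tested, 4 mice per group.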

Mus musculus [4] = experiment: Anticonvulsant activity in mouse assessed as protection against 6 Hz psychomotor seizure at 100 mg/kg, ip after 2 hrs; assay type: functional, organism-based; method in brief: as §1
Mus musculus [5] = experiment: Neurotoxicity in mouse at 100 mg/kg, ip after 2 hrs by rotarod test; assay type: toxicity, organism-based; conditions: in vivo
Method in brief: (§2)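 Mice were dosed ip with compound suspended in 0.5% methylcellulose. Rotarod: a 1 in. knurled rod turning at 6 rpm. Neurotoxicity was scored as failure to stay on the rod for at least 1 min in each of three trials. Results are given as the number of animals affected out of the number tested.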

Mus musculus [6] = experiment: Anticonvulsant activity in mouse assessed as protection against 6 Hz psychomotor seizure at 100 mg/kg, ip after 0.5 hrs; assay type: functional, organism-based; method in brief: as §1
Mus musculus [7] = experiment: Anticonvulsant activity in mouse assessed as protection against 6 Hz psychomotor seizure at 100 mg/kg, ip after 4 hrs; assay type: functional, organism-based; method in brief: as §1
Mus musculus [8] = experiment: Neurotoxicity in mouse at 100 mg/kg, ip after 4 hrs by rotarod test; assay type: toxicity, organism-based; conditions: in vivo; method in brief: as §2
Mus musculus [9] = experiment: Anticonvulsant activity in mouse assessed as protection against maximal electric shock-induced seizures at 100 mg/kg, ip measured after […]; assay type: functional, organism-based
Mus musculus [10] = experiment: Anticonvulsant activity in mouse assessed as protection against maximal electric shock-induced seizures at 30 mg/kg, ip measured after 0.5 hrs; assay type: functional, organism-based
Method in brief: (§3)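 Mice dosed ip with suspension in 0.5% methylcellulose; maximal electroshock applied at the listed time after dosing. Protection = abolition of hindlimb tonic extension component of seizure; reported as animals protected/animals tested.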

Mus musculus [11] = experiment: Anticonvulsant activity in mouse assessed as protection against maximal electric shock-induced seizures at 30 mg/kg, ip measured after 4 hrs; assay type: functional, organism-based; method in brief: as §3
Mus musculus [12] = experiment: Anticonvulsant activity in mouse assessed as protection against maximal electric shock-induced seizures at 100 mg/kg, ip measured after 0.5 hrs; assay type: functional, organism-based; method in brief: as §3
Mus musculus [13] = experiment: Anticonvulsant activity in mouse assessed as protection against maximal electric shock-induced seizures at 100 mg/kg, ip measured after 1 hr; assay type: functional, organism-based; method in brief: as §3
Mus musculus [14] = experiment: Anticonvulsant activity in mouse assessed as protection against maximal electric shock-induced seizures at 100 mg/kg, ip measured after 4 hrs; assay type: functional, organism-based; method in brief: as §3
Mus musculus [15] = experiment: Anticonvulsant activity in mouse assessed as protection against maximal electric shock-induced seizures at 300 mg/kg, ip measured after 0.5 hrs; assay type: functional, organism-based; method in brief: as §3
Mus musculus [16] = experiment: Anticonvulsant activity in mouse assessed as protection against maximal electric shock-induced seizures at 300 mg/kg, ip measured after 4 hrs; assay type: functional, organism-based; method in brief: as §3
Mus musculus [17] = experiment: Anticonvulsant activity in mouse assessed as protection against subcutaneous pentylenetetrazol-induced seizures at 30 mg/kg, ip measured after 0.5 hrs; assay type: functional, organism-based
Method in brief: (§4)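 Mice dosed ip as 0.5% methylcellulose suspension; pentylenetetrazole 85 mg/kg in 0.9% NaCl injected subcutaneously into posterior midline, animals watched at least 30 min. Protection = no threshold seizure (single clonic spasm episode lasting ≥5 s); scored protected/tested.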

Mus musculus [18] = experiment: Anticonvulsant activity in mouse assessed as protection against subcutaneous pentylenetetrazol-induced seizures at 100 mg/kg, ip measured after 0.5 hrs; assay type: functional, organism-based; method in brief: as §4
Mus musculus [19] = experiment: Anticonvulsant activity in mouse assessed as protection against subcutaneous pentylenetetrazol-induced seizures at 300 mg/kg, ip measured after 0.5 hrs; assay type: functional, organism-based; method in brief: as §4
Mus musculus [20] = experiment: Anticonvulsant activity in mouse assessed as protection against subcutaneous pentylenetetrazol-induced seizures at 30 mg/kg, ip measured after 4 hrs; assay type: functional, organism-based; method in brief: as §4
Mus musculus [21] = experiment: Anticonvulsant activity in mouse assessed as protection against subcutaneous pentylenetetrazol-induced seizures at 100 mg/kg, ip measured after 4 hrs; assay type: functional, organism-based; method in brief: as §4
Mus musculus [22] = experiment: Anticonvulsant activity in mouse assessed as protection against subcutaneous pentylenetetrazol-induced seizures at 300 mg/kg, ip measured after 4 hrs; assay type: functional, organism-based; method in brief: as §4
Mus musculus [23] = experiment: Neurotoxicity in mouse at 30 mg/kg, ip after […] by rotarod test; assay type: toxicity, organism-based; conditions: in vivo
Mus musculus [24] = experiment: Neurotoxicity in mouse at 100 mg/kg, ip after 1 hr by rotarod test; assay type: toxicity, organism-based; conditions: in vivo; method in brief: as §2
Mus musculus [25] = experiment: Neurotoxicity in mouse at 300 mg/kg, ip after 0.5 hrs by rotarod test; assay type: toxicity, organism-based; conditions: in vivo; method in brief: as §2
Mus musculus [26] = experiment: Neurotoxicity in mouse at 300 mg/kg, ip after 4 hrs by rotarod test; assay type: toxicity, organism-based; conditions: in vivo; method in brief: as §2
[27] = molecular target: 5-hydroxytryptamine receptor 2C (Homo sapiens, UniProt P28335); experiment: Displacement of [3H][…] from human recombinant 5-HT2C receptor expressed in HEK293 cells; assay type: cell-based
Chain of 5-hydroxytryptamine receptor 2C (P28335 whole entry): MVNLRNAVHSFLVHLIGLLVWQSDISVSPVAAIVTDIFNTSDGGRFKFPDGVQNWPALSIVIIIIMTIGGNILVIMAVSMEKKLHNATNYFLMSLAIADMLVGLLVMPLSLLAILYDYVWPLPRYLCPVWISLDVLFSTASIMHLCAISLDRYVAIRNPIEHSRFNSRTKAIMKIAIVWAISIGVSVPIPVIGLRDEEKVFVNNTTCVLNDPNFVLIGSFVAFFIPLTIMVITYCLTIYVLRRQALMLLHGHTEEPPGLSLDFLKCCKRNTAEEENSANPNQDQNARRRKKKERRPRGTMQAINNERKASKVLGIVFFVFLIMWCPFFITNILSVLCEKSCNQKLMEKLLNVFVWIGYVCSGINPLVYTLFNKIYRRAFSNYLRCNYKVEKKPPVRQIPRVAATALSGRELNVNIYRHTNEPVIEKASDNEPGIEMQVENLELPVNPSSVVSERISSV

Mus musculus [28] = experiment: Anticonvulsant activity in mouse assessed as protection against 6 Hz psychomotor seizure at 50 mg/kg, ip after 1 hr; assay type: functional, organism-based; method in brief: as §1
Mus musculus [29] = experiment: Anticonvulsant activity in mouse assessed as protection against 6 Hz psychomotor seizure at 50 mg/kg, ip after 2 hrs; assay type: functional, organism-based; method in brief: as §1
Mus musculus [30] = experiment: Anticonvulsant activity in mouse assessed as protection against 6 Hz psychomotor seizure at 50 mg/kg, ip after 4 hrs; assay type: functional, organism-based; method in brief: as §1
Mus musculus [31] = experiment: Neurotoxicity in mouse at 50 mg/kg, ip after 0.5 hrs by rotarod test; assay type: toxicity, organism-based; conditions: in vivo; method in brief: as §2
Mus musculus [32] = experiment: Neurotoxicity in mouse at 50 mg/kg, ip after 1 hr by rotarod test; assay type: toxicity, organism-based; conditions: in vivo; method in brief: as §2
Mus musculus [33] = experiment: Neurotoxicity in mouse at 50 mg/kg, ip after 2 hrs by rotarod test; assay type: toxicity, organism-based; conditions: in vivo; method in brief: as §2
Mus musculus [34] = experiment: Neurotoxicity in mouse at 50 mg/kg, ip after 4 hrs by rotarod test; assay type: toxicity, organism-based; conditions: in vivo; method in brief: as §2
Vibrio harveyi [35] = experiment: Mutagenicity in Vibrio harveyi BB7 assessed as number of colonies after 48 hrs (reference value: 13 to 14 no_unit); assay type: ADME, organism-based; conditions: in vivo
Method in brief: (§5)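 Vibrio harveyi mutagenicity test: test compound was added to exponentially growing cultures (A600 = 0.1, 30 °C) and grown to OD600 0.3–0.4. Then 5 × 10^6 cells were plated on BOSS agar with neomycin (final 100 µg/mL) and incubated 48 h at 30 °C. Neomycin-resistant colonies were counted. Triplicate; controls were water, DMSO and NQNO 40 ng/mL.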

Vibrio harveyi [36] = experiment: Mutagenicity in Vibrio harveyi BB7X assessed as number of colonies after 48 hrs (reference value: 15 to 16 no_unit); assay type: ADME, organism-based; conditions: in vivo; method in brief: as §5
Vibrio harveyi [37] = experiment: Mutagenicity in Vibrio harveyi BB7M assessed as number of colonies after 48 hrs (reference value: 13 to 14 no_unit); assay type: ADME, organism-based; conditions: in vivo; method in brief: as §5
Vibrio harveyi [38] = experiment: Mutagenicity in Vibrio harveyi BB7XM assessed as number of colonies after 48 hrs (reference value: 14 no_unit); assay type: ADME, organism-based; conditions: in vivo; method in brief: as §5
Vibrio harveyi [39] = experiment: Antimutagenic activity against Vibrio harveyi BB7 assessed as inhibition of NQNO-induced mutagenicity after 48 hrs; assay type: functional
Method in brief: (§6)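 V. harveyi cultures grown exponentially to A600 0.1 at 30 °C, exposed to test compound for 15 min, then to NQNO, and grown on to A600 0.3–0.4. 5 × 10⁶ cells plated on BOSS agar with neomycin (100, final). Neomycin-resistant colonies counted after 48 h at 30 °C. Result given as % inhibition of NQNO mutagenicity; three independent repeats.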

Vibrio harveyi [40] = experiment: Antimutagenic activity against Vibrio harveyi BB7X assessed as inhibition of NQNO-induced mutagenicity after 48 hrs; assay type: functional; method in brief: as §6
Vibrio harveyi [41] = experiment: Antimutagenic activity against Vibrio harveyi BB7M assessed as inhibition of NQNO-induced mutagenicity after 48 hrs; assay type: functional; method in brief: as §6
Vibrio harveyi [42] = experiment: Antimutagenic activity against Vibrio harveyi BB7XM assessed as inhibition of NQNO-induced mutagenicity after 48 hrs; assay type: functional; method in brief: as §6

## COc1ccc(C(=O)O[C@H]2CC[C@@]3(C)[C@@H]4CC[C@H]5[C@]6(O)C[C@H](O)[C@@]7(O)[C@@H](CN8C[C@@H](C)CC[C@H]8[C@@]7(C)O)[C@]6(O)C[C@@]53O[C@]24O)cc1OC [VERATRIDINE]
[1]
  IC50: 4000 nM

## C=C(C)[C@@H]1[C@H]2OC(=O)[C@@H]1[C@]1(O)C[C@H]3O[C@]34C(=O)O[C@H]2[C@]14C [PICROTOXININ]
[2]
  IC50: 77 nM

## Cc1ccc(OCCNC(C)CO)c(C)c1 (configuration not stated)
Mus musculus [3]
  Activity: inactive
Mus musculus [4]
  Activity: inactive
Mus musculus [5]
  Activity: Non-toxic
Mus musculus [6]
  Activity: inactive
Mus musculus [7]
  Activity: inactive
Mus musculus [8]
  Activity: Non-toxic

## Cc1cccc(OCCCNCC(O)c2ccccc2)c1C (configuration not stated)
Mus musculus [9]
  Activity: inactive
Mus musculus [10]
  Activity: inactive
Mus musculus [11]
  Activity: inactive
Mus musculus [12]
  Activity: inactive
Mus musculus [13]
  Activity: inactive
Mus musculus [14]
  Activity: inactive
Mus musculus [15]
  Activity: Active
Mus musculus [16]
  Activity: inactive
Mus musculus [17]
  Activity: inactive
Mus musculus [18]
  Activity: inactive
Mus musculus [19]
  Activity: inactive
Mus musculus [20]
  Activity: inactive
Mus musculus [21]
  Activity: inactive
Mus musculus [22]
  Activity: inactive
Mus musculus [23]
  Activity: Toxic
Mus musculus [24]
  Activity: Toxic
Mus musculus [25]
  Activity: Toxic
Mus musculus [26]
  Activity: Toxic

## COc1cc(OC)c(C(=O)CCCCN2CCC3(CC2)NC(=O)NC3=O)cc1NS(=O)(=O)c1ccc(C(F)(F)F)cc1 [RS-102,221]
[27]
  IC50: 1.5 nM

## Cc1cc(C)c(OCCOCCN[C@@H]2CCCC[C@H]2O)c(C)c1 (racemic)
Mus musculus [28]
  Activity: inactive
Mus musculus [29]
  Activity: inactive
Mus musculus [30]
  Activity: inactive
Mus musculus [31]
  Activity: Non-toxic
Mus musculus [32]
  Activity: Non-toxic
Mus musculus [33]
  Activity: Non-toxic
Mus musculus [34]
  Activity: Non-toxic
Vibrio harveyi [35]
  Activity: 20
Vibrio harveyi [36]
  Activity: 15
Vibrio harveyi [37]
  Activity: 10
Vibrio harveyi [38]
  Activity: 26
Vibrio harveyi [39]
  inhibition (INH): 62%
Vibrio harveyi [40]
  inhibition (INH): 0%
Vibrio harveyi [41]
  inhibition (INH): 27%
Vibrio harveyi [42]
  inhibition (INH): 0%
